Tests used:
PARP-1 = PARP-1 (Homo sapiens, UniProt P09874); experiment: PARP-1 enzyme inhibition; assay type: biochemical; conditions: for percentage of inhibition of PARP-1: concentration not given
EGFR = EGFR (Homo sapiens, UniProt P00533); experiment: EGFR-TK enzyme inhibition; assay type: biochemical; conditions: for percentage of inhibition of EGFR: concentration not given
[1] = test system: apoptosis-related genes (P53, Bax, caspases 3, 8, 9, BCL-2) in HepG2 cells; experiment: RT-PCR gene expression of apoptosis-related genes in HepG2 cells; assay type: cell-based; conditions: HepG2, IC50, 48 h, normalized to β-actin
HepG2 cells [2] = experiment: Annexin V/PI staining flow cytometry; assay type: cell-based; conditions: HepG2, treated at IC50 for 48 h
HepG2 cells [3] = experiment: Cell cycle analysis by flow cytometry in HepG2 cells; assay type: cell-based; conditions: HepG2, treated at IC50 for 48 h
Summary of the method: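 Flow cytometric cell-phase distribution of HepG2 cells. Cells were left untreated or given test compound at its IC50 for 48 h. Data are mean ± SD of three independent runs.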

HepG2 cells [4] = experiment: MTT cytotoxicity assay against HepG2 cells; assay type: cell-based; conditions: read-out: IC50 ± SD HepG2, mean ± SD of three independent trials
Summary of the method: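 HepG2 cells (NCI Cairo) grown in RPMI-1640 with L-glutamine, 10% FBS and 1% penicillin–streptomycin at 37 °C, 5% CO2. Plated in triplicate at 5 × 10^4 cells; next day treated at 0.01, 0.1, 1, 10 and 100 μM. Viability measured by MTT relative to control, IC50 computed. Mean ± SD of three independent trials.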

Sequence of EGFR (P00533 25-1210): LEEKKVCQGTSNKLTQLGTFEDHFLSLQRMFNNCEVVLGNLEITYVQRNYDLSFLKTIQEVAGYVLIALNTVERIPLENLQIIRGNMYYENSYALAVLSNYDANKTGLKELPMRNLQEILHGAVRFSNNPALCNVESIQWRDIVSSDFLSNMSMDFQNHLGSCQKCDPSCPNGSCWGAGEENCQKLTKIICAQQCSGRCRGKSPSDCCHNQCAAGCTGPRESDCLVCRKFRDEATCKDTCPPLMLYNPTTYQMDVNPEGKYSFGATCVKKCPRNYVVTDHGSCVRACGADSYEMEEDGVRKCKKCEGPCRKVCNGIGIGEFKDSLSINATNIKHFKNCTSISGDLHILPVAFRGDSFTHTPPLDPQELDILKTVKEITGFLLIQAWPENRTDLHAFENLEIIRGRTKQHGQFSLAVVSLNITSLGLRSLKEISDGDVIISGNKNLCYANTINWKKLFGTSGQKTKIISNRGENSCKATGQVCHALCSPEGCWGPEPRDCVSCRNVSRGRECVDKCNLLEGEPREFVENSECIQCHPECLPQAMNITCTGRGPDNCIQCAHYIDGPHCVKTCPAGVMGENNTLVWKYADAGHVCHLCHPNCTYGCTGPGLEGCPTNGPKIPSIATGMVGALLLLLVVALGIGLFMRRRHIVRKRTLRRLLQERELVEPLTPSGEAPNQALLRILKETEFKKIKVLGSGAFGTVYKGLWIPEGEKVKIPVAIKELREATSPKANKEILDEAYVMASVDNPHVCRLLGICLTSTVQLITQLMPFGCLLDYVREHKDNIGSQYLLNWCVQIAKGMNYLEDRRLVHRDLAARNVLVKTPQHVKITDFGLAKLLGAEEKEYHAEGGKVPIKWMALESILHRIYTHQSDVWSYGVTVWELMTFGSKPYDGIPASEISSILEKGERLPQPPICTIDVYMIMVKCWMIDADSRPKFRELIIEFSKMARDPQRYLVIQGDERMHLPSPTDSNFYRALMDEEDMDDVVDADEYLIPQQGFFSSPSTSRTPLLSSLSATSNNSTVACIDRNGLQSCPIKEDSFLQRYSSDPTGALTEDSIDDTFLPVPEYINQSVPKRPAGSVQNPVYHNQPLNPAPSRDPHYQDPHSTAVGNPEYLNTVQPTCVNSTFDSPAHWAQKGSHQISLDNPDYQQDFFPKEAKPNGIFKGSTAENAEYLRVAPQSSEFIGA
Sequence of PARP-1 (P09874 whole entry): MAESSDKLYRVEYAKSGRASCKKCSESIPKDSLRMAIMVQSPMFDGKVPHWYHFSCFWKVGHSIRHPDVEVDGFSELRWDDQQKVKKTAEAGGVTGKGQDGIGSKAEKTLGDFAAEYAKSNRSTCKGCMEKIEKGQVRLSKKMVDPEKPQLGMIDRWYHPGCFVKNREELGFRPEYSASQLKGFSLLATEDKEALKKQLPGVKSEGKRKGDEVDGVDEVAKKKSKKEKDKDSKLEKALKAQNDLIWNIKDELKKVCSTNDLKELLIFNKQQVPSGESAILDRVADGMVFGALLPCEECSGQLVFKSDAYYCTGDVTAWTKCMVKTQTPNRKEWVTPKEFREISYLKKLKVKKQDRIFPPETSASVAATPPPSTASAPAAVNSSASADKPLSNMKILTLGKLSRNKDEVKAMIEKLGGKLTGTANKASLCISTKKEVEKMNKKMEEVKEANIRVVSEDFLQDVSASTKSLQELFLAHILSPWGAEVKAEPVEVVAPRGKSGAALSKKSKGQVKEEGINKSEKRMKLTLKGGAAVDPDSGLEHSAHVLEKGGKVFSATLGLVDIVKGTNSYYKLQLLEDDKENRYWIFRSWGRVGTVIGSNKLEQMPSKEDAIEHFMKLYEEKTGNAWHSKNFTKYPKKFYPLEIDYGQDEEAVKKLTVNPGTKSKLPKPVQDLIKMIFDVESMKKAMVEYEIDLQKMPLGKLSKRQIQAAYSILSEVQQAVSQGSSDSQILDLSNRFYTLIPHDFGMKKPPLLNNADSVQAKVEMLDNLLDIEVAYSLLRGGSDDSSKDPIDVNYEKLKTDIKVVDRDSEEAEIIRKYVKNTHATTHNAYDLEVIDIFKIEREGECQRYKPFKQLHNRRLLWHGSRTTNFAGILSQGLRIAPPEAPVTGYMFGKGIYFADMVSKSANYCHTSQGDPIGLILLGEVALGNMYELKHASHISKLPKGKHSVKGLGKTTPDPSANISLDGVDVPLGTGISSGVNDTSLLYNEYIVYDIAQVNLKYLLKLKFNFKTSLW

Row | IC50 (PARP-1) [nM] | percentage of inhibition of PARP-1 (PARP-1) [%] | IC50 (EGFR) [nM] | percentage of inhibition of EGFR (EGFR) [%] | Structure (SMILES) | IC50 (HepG2 cells [4]) [nM] | other results
1 | 18.4 ± 1 | 86.6 | 116 ± 3.1 | 84.3 | Cc1c(C(=O)[C@H]2[C@H](c3cc4ccccc4s3)C3CCCN3[C@]23C(=O)Nc2ccc(F)cc23)nnn1-c1c(Cl)cc(Cl)cc1Cl (stereo partly drawn) [4f, (1′S,2′S,3R)-1′-(Benzo[b]thiophen-2-yl)-5-fluoro-2′-(5-methyl-1-(2,4,6-trichlorophenyl)-1H-1,2,3-triazole-4-carbonyl)-1′,2′,5′,6′,7′,7a′-hexahydrospiro[indoline-3,3′-pyrrolizin]-2-one] | – | –
2 | 3.6 ± 0.3 | 81.2 | 85.3 ± 2.9 | 90.1 | Cc1c(C(=O)[C@H]2[C@H](c3cc4ccccc4s3)C3CCCN3[C@]23C(=O)Nc2cc(Cl)ccc23)nnn1-c1c(Cl)cc(Cl)cc1Cl (stereo partly drawn) [4b, (1′S,2′S,3R)-1′-(Benzo[b]thiophen-2-yl)-6-chloro-2′-(5-methyl-1-(2,4,6-trichlorophenyl)-1H-1,2,3-triazole-4-carbonyl)-1′,2′,5′,6′,7′,7a′-hexahydrospiro[indoline-3,3′-pyrrolizin]-2-one] | – | –

Continued, molecule first:

Row | Structure (SMILES) | IC50 (PARP-1) [nM] | percentage of inhibition of PARP-1 (PARP-1) [%] | IC50 (EGFR) [nM] | percentage of inhibition of EGFR (EGFR) [%] | IC50 (HepG2 cells [4]) [nM] | other results
3 | Cc1c(C(=O)[C@H]2[C@H](c3cc4ccccc4o3)C3CCCN3[C@]23C(=O)Nc2cc(Cl)ccc23)nnn1-c1c(Cl)cc(Cl)cc1Cl (stereo partly drawn) [4a, (1′S,2′S,3R)-1′-(Benzofuran-2-yl)-6-chloro-2′-(5-methyl-1-(2,4,6-trichlorophenyl)-1H-1,2,3-triazole-4-carbonyl)-1′,2′,5′,6′,7′,7a′-hexahydrospiro[indoline-3,3′-pyrrolizin]-2-one] | 2.01 ± 0.1 | 95.2 | 74.6 ± 1.8 | 94.1 | – | Bax gene expression fold change ([1]; 2^−ΔΔCT): 4.6 fold; P53 gene expression fold change ([1]; 2^−ΔΔCT): 9.3 fold; caspase 3 gene expression fold change ([1]; 2^−ΔΔCT): 5.6 fold; caspase 8 gene expression fold change ([1]; 2^−ΔΔCT): 3.5 fold; caspase 9 gene expression fold change ([1]; 2^−ΔΔCT): 8.6 fold; BCL-2 gene expression (fold, decrease) ([1]; anti-apoptotic gene, decreased): 0.37 fold; early apoptosis cell population (HepG2 cells [2]): 12.1%; induction of apoptosis versus untreated control (HepG2 cells [2]): 6.62 fold; late apoptosis cell population (HepG2 cells [2]): 0.95%; cells in necrosis (HepG2 cells [2]; untreated 0.61%): 0.58%; cell population in total apoptosis (HepG2 cells [2]; untreated 1.97%): 13.05%; cell population in S-phase (HepG2 cells [3]; control 30%): 33%; cell population in G2/M-phase (HepG2 cells [3]; control 34%): 42%
4 | Cc1c(C(=O)[C@H]2[C@H](c3cc4ccccc4o3)C3CCCN3[C@]23C(=O)Nc2ccc(F)cc23)nnn1-c1c(Cl)cc(Cl)cc1Cl (stereo partly drawn) [4g, (1′S,2′S,3R)-1′-(Benzofuran-2-yl)-5-fluoro-2′-(5-methyl-1-(2,4,6-trichlorophenyl)-1H-1,2,3-triazole-4-carbonyl)-1′,2′,5′,6′,7′,7a′-hexahydrospiro[indoline-3,3′-pyrrolizin]-2-one] | – | – | – | – | 8900 ± 300 | –
5 | Cc1c(C(=O)/C=C/c2cc3ccccc3s2)nnn1-c1c(Cl)cc(Cl)cc1Cl [1b, (E)-3-(Benzo[b]thiophen-2-yl)-1-(5-methyl-1-(2,4,6-trichlorophenyl)-1H-1,2,3-triazol-4-yl)prop-2-en-1-one] | – | – | – | – | 8500 ± 400 | –
